Experimental data from ChEMBL document CHEMBL1139452, “Synthesis and structure-activity relationships of 5,6,7,8-tetrahydro-4H-thieno[3,2-b]azepine derivatives: novel arginine vasopressin antagonists” (J Med Chem, 2004).

Assays:
Rattus norvegicus [1] = assay: Antagonistic effect against AVP-induced hypertension in rats after intravenous administration; type: functional; settings: read-out: ID50 (the source's name)
Method in brief: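 Male Sprague Dawley rats (250–350 g) under urethane anaesthesia (1.3 g/kg ip), with femoral artery and vein catheters, held at 37 °C. Compound or vehicle given iv (1 mL/kg) 2 min before AVP 30 mU/kg iv. ID50 is the dose inhibiting the maximal pressor response by 50%; n = 3, mean ± SEM.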

Rattus norvegicus [2] = assay: Diuretic effect was determined after peroral administration at a dose of 10 mg/kg in rats; type: functional, Urine; settings: route oral
Method in brief: (§1)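 Male Sprague Dawley rats (250–350 g) fasted 16–20 h, some also without water for 16–20 h. Compound or vehicle given orally. Spontaneously voided urine collected over 4 h in metabolic cages and reported as mL/4 h; n = 3, mean ± SEM.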

Vasopressin V2 receptor [3] = biological target: Vasopressin V2 receptor (Homo sapiens, UniProt P30518); assay: Inhibitory activity against human recombinant arginine vasopressin V2 receptor using [3H]AVP as radioligand in CHO cells; type: cell-based
Method in brief: (§2)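 Competition binding on plasma membrane preparations, with [3H]AVP (80 Ci/mmol, 1–2 nM) and graded test compound, in 100 mM Tris-HCl pH 7.5, 5 mM MgCl2, 1 mM EDTA, 0.1% BSA, ≤1% final DMSO. Incubated 20 min at 37 °C, stopped with ice-cold Tris pH 8.0, filtered on GF/B. Nonspecific binding: 1 μM AVP. IC50 by regression of displacement curves; n = 3, mean ± SEM.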

Vasopressin V2 receptor [4] = biological target: Vasopressin V2 receptor (Rattus norvegicus, UniProt Q00788); assay: Inhibitory activity against arginine vasopressin V2 receptor using [3H]AVP as radioligand in rat […] medulla; type: tissue-based; method in brief: as §2
Vasopressin V1 receptor [5] = biological target: Vasopressin V1 receptor (Homo sapiens, UniProt P37288+P47901); assay: Inhibitory activity against arginine vasopressin V1 receptor using [3H]AVP as radioligand in human platelet; method in brief: as §2
Vasopressin V1 receptor [6] = biological target: Vasopressin V1 receptor (Rattus norvegicus, UniProt P48974+P30560); assay: Inhibitory activity against arginine vasopressin V1 receptor using [3H]AVP as radioligand in rat liver; method in brief: as §2
Rattus norvegicus [7] = assay: Diuretic effect was determined after peroral administration at a dose of 30 mg/kg in rats; type: functional, Urine; settings: route oral; method in brief: as §1

Chain of Vasopressin V2 receptor (Homo sapiens, UniProt P30518) (P30518 whole entry): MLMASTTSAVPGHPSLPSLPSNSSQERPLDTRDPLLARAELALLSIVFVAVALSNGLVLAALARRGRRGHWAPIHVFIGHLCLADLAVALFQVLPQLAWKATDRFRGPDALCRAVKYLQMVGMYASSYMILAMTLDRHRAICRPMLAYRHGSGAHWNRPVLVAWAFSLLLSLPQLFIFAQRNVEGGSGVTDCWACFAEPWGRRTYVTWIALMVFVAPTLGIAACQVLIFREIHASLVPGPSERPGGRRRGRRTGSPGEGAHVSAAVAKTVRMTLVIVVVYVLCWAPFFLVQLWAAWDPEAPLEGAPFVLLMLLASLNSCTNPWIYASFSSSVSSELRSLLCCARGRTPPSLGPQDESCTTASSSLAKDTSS
Chain of Vasopressin V2 receptor (Rattus norvegicus, UniProt Q00788) (Q00788 whole entry): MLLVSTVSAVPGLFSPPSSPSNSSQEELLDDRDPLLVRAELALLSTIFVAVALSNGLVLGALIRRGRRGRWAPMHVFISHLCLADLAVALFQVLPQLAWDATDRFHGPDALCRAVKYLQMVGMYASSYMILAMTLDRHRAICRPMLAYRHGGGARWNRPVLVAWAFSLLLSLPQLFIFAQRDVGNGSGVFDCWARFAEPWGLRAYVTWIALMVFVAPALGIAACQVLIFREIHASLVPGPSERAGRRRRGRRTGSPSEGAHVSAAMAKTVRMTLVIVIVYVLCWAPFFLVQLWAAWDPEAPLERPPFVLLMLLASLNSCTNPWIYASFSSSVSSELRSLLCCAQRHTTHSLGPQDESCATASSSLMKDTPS

Row | Compound | IC50 (Vasopressin V2 receptor [3]) | IC50 (Vasopressin V2 receptor [4]) | IC50 (Vasopressin V1 receptor [5]) | IC50 (Vasopressin V1 receptor [6]) | ED50 (Rattus norvegicus [1]) | Urine volume (Rattus norvegicus [2]) | Urine volume (Rattus norvegicus [7])
1 | O=C(Nc1ccc(C(=O)N2CCCN(Cc3cccnc3)c3sccc32)cc1)c1ccccc1-c1ccccc1 | 0.06 µM | 0.03 µM | 0.7 µM | 0.5 µM | 0.14 mg/kg | 1.2 ml 4hr-1 | 
2 | COc1cc(C(=O)N2CCCC(N(C)C)c3sccc32)ccc1NC(=O)c1ccccc1-c1ccccc1 (stereo not given) | 0.02 µM | 0.01 µM | 3 µM | 2 µM | > 0.3 mg/kg | 9.3 ml 4hr-1 | 12 ml 4hr-1
3 | O=C(Nc1ccc(C(=O)N2CCCN(CCN3CCCC3)c3sccc32)cc1)c1ccccc1-c1ccccc1 | 0.2 µM | 0.01 µM | 0.8 µM | 0.2 µM | > 0.3 mg/kg | 6.3 ml 4hr-1 | 
4 | CN(C)CCN(C)CCCCOc1cc(C(=O)N2CCCCc3sccc32)ccc1NC(=O)c1ccccc1-c1ccccc1 | 0.08 µM | 0.008 µM | 0.005 µM | 0.02 µM | 0.02 mg/kg | 10.2 ml 4hr-1 | 
5 | CN1CCN(CCN2CCCN(C(=O)c3ccc(NC(=O)c4ccccc4-c4ccccc4)cc3)c3ccsc32)CC1 | 0.05 µM | 0.01 µM | 1 µM | 0.2 µM | > 0.3 mg/kg | 7.4 ml 4hr-1 | 
6 | O=C(Nc1ccc(C(=O)N2CCCN(Cc3ccccc3)c3sccc32)cc1)c1ccccc1-c1ccccc1 | 0.08 µM | 0.07 µM | 0.4 µM | 0.5 µM | > 0.3 mg/kg |  | 
7 | CN1CCCN(CC(=O)N2CCCN(C(=O)c3ccc(NC(=O)c4ccccc4-c4ccccc4)cc3)c3ccsc32)CC1 | > 10 µM | 0.1 µM | > 10 µM | > 10 µM |  |  | 
8 | O=C(Nc1ccc(C(=O)N2CCCCc3sccc32)cc1OCCCC(=O)N1CCC(N2CCCCC2)CC1)c1ccccc1-c1ccccc1 | 0.03 µM | 0.02 µM | 0.01 µM | 0.02 µM | 0.03 mg/kg | 8 ml 4hr-1 | 
9 | CN1CCCN(C(=O)CCCOc2cc(C(=O)N3CCCCc4sccc43)ccc2NC(=O)c2ccccc2-c2ccccc2)CC1 | 0.01 µM | 0.003 µM | 0.05 µM | 0.02 µM | 0.008 mg/kg | 19.1 ml 4hr-1 | 
10 | CN(C)C1CCN(C(=O)CCCOc2cc(C(=O)N3CCCCc4sccc43)ccc2NC(=O)c2ccccc2-c2ccccc2)CC1 | 0.02 µM | 0.003 µM | 0.003 µM | 0.006 µM | 0.005 mg/kg | 22 ml 4hr-1 | 
11 | CN(C)CCN1CCCN(C(=O)c2ccc(NC(=O)c3ccccc3-c3ccccc3)cc2)c2ccsc21 | 0.08 µM | 0.02 µM | 0.4 µM | 0.3 µM | 0.31 mg/kg | 6.7 ml 4hr-1 | 

Now from value to compound, other results behind:

Row | IC50 (Vasopressin V2 receptor [3]) | IC50 (Vasopressin V2 receptor [4]) | IC50 (Vasopressin V1 receptor [5]) | IC50 (Vasopressin V1 receptor [6]) | Compound | ED50 (Rattus norvegicus [1]) | Urine volume (Rattus norvegicus [2]) | Urine volume (Rattus norvegicus [7])
12 | 0.008 µM | 0.004 µM | 0.05 µM | 0.02 µM | CN(C)C1CCN(C(=O)COc2cc(C(=O)N3CCCCc4sccc43)ccc2NC(=O)c2ccccc2-c2ccccc2)CC1 | 0.02 mg/kg | 15 ml 4hr-1 | 
13 | 0.009 µM | 0.006 µM | 0.004 µM | 0.004 µM | CCN(CC)C1CCN(C(=O)CCCOc2cc(C(=O)N3CCCCc4sccc43)ccc2NC(=O)c2ccccc2-c2ccccc2)CC1 | 0.01 mg/kg | 18 ml 4hr-1 | 
14 | 0.001 µM | 0.007 µM | 0.005 µM | 0.003 µM | CN1CCN(CCCCOc2cc(C(=O)N3CCCCc4sccc43)ccc2NC(=O)c2ccccc2-c2ccccc2)CC1 | < 0.01 mg/kg | 16.9 ml 4hr-1 | 
15 | < 0.01 µM | < 0.01 µM | 0.06 µM | 0.2 µM | O=C(Nc1ccc(C(=O)N2CCCCc3sccc32)cc1O)c1ccccc1-c1ccccc1 | 0.04 mg/kg | 2.3 ml 4hr-1 | 
16 | 0.002 µM | < 0.001 µM | < 0.001 µM | 0.002 µM | CN1CCCN(CCCOc2cc(C(=O)N3CCCCc4sccc43)ccc2NC(=O)c2ccccc2-c2ccccc2)CC1 | 0.03 mg/kg | 18.3 ml 4hr-1 | 
17 | 0.006 µM | 0.001 µM | 0.01 µM | 0.02 µM | CN1CCN(C(=O)CCCOc2cc(C(=O)N3CCCCc4sccc43)ccc2NC(=O)c2ccccc2-c2ccccc2)CC1 | 0.03 mg/kg | 17.6 ml 4hr-1 | 
